Source: ChEMBL document CHEMBL4765301, “Discovery of novel TNNI3K inhibitor suppresses pyroptosis and apoptosis in murine myocardial infarction injury” (Eur J Med Chem, 2020)
Active and inactive are the calls of the source. The rule behind the calls is not given here.

Tests used:
[1] = target: Epidermal growth factor receptor (Homo sapiens) (UniProt P00533); test: Inhibition of recombinant human EGFR (696 to end residues) assessed as residual activity at 1 uM using poly(Glu, Tyr) 4:1 as substrate incubated for 40 mins by [gamma-33P]-ATP scintillation counting based radiometry assay relative to control
[2] = target: Vascular endothelial growth factor receptor 1 (Homo sapiens) (UniProt P17948); test: Inhibition of recombinant human FLT1 (783 to end residues) assessed as residual activity at 1 uM using KKKSPGEYVNIEFG as substrate incubated for 40 mins by [gamma-33P]-ATP scintillation counting based radiometry assay relative to control
H9c2 [3] = test: Inhibition of OGD-induced apoptosis in rat H9c2 cells assessed as viable cells at 0.5 uM incubated for 24 hrs by annexinV-FITC and PI staining based flow cytometry analysis (reference value: 85 %); format: functional
H9c2 [4] = test: Inhibition of OGD-induced apoptosis in rat H9c2 cells assessed as late apoptotic cells at 0.5 uM incubated for 24 hrs by annexinV-FITC and PI staining based flow cytometry analysis (reference value: 9 %); format: functional
H9c2 [5] = test: Inhibition of OGD-induced apoptosis in rat H9c2 cells assessed as late apoptotic cells at 1 uM incubated for 24 hrs by annexinV-FITC and PI staining based flow cytometry analysis (reference value: 9 %); format: functional
H9c2 [6] = test: Inhibition of OGD-induced apoptosis in rat H9c2 cells assessed as necrotic cells at 1 uM incubated for 24 hrs by annexinV-FITC and PI staining based flow cytometry analysis (reference value: 2.45 %); format: functional
H9c2 [7] = test: Cytoprotective activity against OGD-induced cell death in rat H9c2 cells assessed as cell viability incubated for 24 hrs by LDH release assay; format: functional, cell-based; conditions: dose 0.5-1 µM
Method in brief: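 OGD-exposed H9c2 cells were treated with 0.5 or 1.0 µM inhibitor for 24 h. LDH released into the culture medium was measured with a commercial LDH cytotoxicity kit.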

H9c2 [8] = test: Inhibition of OGD-induced apoptosis in rat H9c2 cells assessed as reduction in GSDMD activation at 0.5 to 1 uM by Western blot analysis; format: functional, cell-based; conditions: dose 0.5-1 µM
Method in brief: (§1)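 H9c2 cells under OGD were treated with saline or 0.5 or 1.0 µM inhibitor. Cells were trypsinised, washed in cold PBS, lysed in RIPA with sonication and centrifuged 30 min. Total protein was quantified and separated by SDS-PAGE, then transferred to PVDF. Blots were probed with primary and secondary antibodies and detected by ECL.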

H9c2 [9] = test: Inhibition of OGD-induced apoptosis in rat H9c2 cells assessed as reduction in caspase1 level at 0.5 to 1 uM by Western blot analysis; format: functional, cell-based; conditions: dose 0.5-1 µM; method in brief: as §1
H9c2 [10] = test: Inhibition of OGD-induced apoptosis in rat H9c2 cells assessed as reduction in GSDMD level at 0.5 to 1 uM by Western blot analysis; format: functional, cell-based; conditions: dose 0.5-1 µM; method in brief: as §1
H9c2 [11] = test: Inhibition of OGD-induced apoptosis in rat H9c2 cells assessed as reduction in ASC level at 0.5 to 1 uM by Western blot analysis; format: functional, cell-based; conditions: dose 0.5-1 µM; method in brief: as §1
Mus musculus [12] = test: Cardioprotective activity in C57BL/6 mouse model of myocardial infarction assessed as reduction in infarct area at 25 mg/kg, ip administered for 28 days and measured on day 28 by TTC staining based fluorescence microscopy; format: functional, organism-based; conditions: time 28.0 day
Method in brief: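 Male C57BL/6 mice (5-6 weeks); MI by permanent LAD ligation under ip ketamine (100mg/kg)/xylazine (10mg/kg) with ventilation; sham group operated without LAD occlusion. Post-MI mice randomised to sham, normal saline or inhibitor groups (n=4); 25 mg/kg given ip every two days. Hearts assessed after 28 days: TTC staining (infarct yellow-white, viable red), Masson's trichrome (blue collagen) and H&E.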

Mus musculus [13] = test: Cardioprotective activity in C57BL/6 mouse model of myocardial infarction assessed as reduction in scar tissue at 25 mg/kg, ip administered for 28 days and measured on day 28 by masson staining based fluorescence microscopy; format: functional, organism-based; conditions: time 28.0 day
Method in brief: (§2)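 MI made in male C57BL/6 mice (5-6 weeks) by permanent LAD ligation under ip ketamine (100mg/kg)/xylazine (10mg/kg), ventilated. Groups: sham, saline (NS), inhibitor 25 mg/kg ip every two days, n=4. Hearts examined after 28 days; TTC, Masson's trichrome and H&E staining of sections for infarct, collagen/scar, LV inflammatory cells and dilatation.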

Mus musculus [14] = test: Cardioprotective activity in C57BL/6 mouse model of myocardial infarction assessed as reduction in ventricular dilatation at 25 mg/kg, ip administered for 28 days and measured on day 28 by H and E staining based fluorescence microscopy; format: functional, organism-based; conditions: time 28.0 day; method in brief: as §2
Mus musculus [15] = test: In vivo inhibition of TNNI3K in C57BL/6 mouse assessed as reduction in GSDMD at 25 mg/kg, ip administered for 28 days and measured on day 28 by immunohistochemical staining based fluorescence microscopy; format: functional, organism-based; conditions: time 28.0 day
Method in brief: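 Male C57BL/6 mice (5-6 weeks) with LAD-ligation MI; sham, saline or 25 mg/kg ip every two days, n=4, 28 days. Heart sections given EDTA (pH 8.0) or citrate (pH 6.0) microwave antigen retrieval, then primary antibody 30-40 min at 37°C. Detection by HRP polymer secondary with DAB (IHC) or fluorescent secondary (IF). Positive cells were quantified.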

[16] = target: T1, Serine/threonine-protein kinase TNNI3K (Rattus norvegicus) (UniProt Q7TQP6); test: Inhibition of TNNI3K in rat H9c2 cells assessed as reduction in p38 phosphorylation at 0.5 to 1 uM by Western blot analysis; conditions: dose 0.5-1 µM
T1 sequence (whole entry): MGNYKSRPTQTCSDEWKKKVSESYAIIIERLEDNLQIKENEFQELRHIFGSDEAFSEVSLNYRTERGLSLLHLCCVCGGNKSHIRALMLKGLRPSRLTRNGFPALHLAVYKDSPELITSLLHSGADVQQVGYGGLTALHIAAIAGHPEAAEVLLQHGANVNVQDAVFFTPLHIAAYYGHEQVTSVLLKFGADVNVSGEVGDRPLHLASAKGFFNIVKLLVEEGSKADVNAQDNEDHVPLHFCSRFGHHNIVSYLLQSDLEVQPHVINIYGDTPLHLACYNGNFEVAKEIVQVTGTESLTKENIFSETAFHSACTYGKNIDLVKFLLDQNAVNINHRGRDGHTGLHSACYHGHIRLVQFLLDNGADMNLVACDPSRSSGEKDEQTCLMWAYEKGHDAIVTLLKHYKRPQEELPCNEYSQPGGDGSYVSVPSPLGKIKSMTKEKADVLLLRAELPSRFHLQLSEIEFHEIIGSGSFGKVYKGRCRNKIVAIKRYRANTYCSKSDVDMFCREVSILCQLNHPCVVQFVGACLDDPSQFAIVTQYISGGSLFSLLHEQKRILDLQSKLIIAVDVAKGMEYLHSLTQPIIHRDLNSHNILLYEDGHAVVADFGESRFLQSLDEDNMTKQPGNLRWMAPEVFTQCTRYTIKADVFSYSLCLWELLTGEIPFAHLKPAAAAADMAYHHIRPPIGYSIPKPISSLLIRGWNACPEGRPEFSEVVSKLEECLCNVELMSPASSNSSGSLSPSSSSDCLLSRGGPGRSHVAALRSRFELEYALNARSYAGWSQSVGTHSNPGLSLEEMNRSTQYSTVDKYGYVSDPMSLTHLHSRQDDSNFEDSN

Chain of Vascular endothelial growth factor receptor 1 (Homo sapiens) (P17948 whole entry): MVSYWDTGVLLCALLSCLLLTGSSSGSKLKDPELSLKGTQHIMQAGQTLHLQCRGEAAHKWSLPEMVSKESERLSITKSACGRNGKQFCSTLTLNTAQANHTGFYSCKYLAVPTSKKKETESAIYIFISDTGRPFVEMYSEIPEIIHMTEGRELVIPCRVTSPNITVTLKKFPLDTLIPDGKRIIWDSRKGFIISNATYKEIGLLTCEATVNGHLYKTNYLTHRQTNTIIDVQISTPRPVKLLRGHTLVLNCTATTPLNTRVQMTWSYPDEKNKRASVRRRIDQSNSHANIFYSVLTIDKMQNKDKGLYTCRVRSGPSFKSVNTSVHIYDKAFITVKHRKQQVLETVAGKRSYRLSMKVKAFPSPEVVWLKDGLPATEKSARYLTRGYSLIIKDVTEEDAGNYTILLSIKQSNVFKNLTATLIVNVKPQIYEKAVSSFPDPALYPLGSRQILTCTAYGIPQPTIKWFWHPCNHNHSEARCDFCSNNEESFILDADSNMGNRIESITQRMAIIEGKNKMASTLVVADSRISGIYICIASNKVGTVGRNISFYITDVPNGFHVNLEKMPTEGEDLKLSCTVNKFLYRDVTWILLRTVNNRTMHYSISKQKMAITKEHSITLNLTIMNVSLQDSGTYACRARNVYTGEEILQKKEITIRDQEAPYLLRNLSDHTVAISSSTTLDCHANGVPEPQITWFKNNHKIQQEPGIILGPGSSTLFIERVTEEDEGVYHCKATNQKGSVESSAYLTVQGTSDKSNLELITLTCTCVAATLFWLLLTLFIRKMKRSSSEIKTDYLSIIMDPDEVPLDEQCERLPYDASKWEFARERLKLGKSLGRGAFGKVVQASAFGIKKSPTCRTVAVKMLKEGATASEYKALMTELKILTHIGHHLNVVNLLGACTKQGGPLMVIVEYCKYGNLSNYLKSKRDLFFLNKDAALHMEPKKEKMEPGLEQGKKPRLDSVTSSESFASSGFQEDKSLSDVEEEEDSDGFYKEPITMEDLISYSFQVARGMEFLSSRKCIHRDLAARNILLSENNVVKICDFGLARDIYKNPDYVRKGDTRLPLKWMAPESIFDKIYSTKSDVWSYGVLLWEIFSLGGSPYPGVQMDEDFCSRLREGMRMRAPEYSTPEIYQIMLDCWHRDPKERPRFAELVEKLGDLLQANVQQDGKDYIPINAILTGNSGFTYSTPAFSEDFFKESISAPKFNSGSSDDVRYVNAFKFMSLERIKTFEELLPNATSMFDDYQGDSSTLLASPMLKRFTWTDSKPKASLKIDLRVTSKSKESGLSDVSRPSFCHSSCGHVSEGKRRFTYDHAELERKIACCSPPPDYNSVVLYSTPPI
Chain of Epidermal growth factor receptor (Homo sapiens) (P00533 whole entry): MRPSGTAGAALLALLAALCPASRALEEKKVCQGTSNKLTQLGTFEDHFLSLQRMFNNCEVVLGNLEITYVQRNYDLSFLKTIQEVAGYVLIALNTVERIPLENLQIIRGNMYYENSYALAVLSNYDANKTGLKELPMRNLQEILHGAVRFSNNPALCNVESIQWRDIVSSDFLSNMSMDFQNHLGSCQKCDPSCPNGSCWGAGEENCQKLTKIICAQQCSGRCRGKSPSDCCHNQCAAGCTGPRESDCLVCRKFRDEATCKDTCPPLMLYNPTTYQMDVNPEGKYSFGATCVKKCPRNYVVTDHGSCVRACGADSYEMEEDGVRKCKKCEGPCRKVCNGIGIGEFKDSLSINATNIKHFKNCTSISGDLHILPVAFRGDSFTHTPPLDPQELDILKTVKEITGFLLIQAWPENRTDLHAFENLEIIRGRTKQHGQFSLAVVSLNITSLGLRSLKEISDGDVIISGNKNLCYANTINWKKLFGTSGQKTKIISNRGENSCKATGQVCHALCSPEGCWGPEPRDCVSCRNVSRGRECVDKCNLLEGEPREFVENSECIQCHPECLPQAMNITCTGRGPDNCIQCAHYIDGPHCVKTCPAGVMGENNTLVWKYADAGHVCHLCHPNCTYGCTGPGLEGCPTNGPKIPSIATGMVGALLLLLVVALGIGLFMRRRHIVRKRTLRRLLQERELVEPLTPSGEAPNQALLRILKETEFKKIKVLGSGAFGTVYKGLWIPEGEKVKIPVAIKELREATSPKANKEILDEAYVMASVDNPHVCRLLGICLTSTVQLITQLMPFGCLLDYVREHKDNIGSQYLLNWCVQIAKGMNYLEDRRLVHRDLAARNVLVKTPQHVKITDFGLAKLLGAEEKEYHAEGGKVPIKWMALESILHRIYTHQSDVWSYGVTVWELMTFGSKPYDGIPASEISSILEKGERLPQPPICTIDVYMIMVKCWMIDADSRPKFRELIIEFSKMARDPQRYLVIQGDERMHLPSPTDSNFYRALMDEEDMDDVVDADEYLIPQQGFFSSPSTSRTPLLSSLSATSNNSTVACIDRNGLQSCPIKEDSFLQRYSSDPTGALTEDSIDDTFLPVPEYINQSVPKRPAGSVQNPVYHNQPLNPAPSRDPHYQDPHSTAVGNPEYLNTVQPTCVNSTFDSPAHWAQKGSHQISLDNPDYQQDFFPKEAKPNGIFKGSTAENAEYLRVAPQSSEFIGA

Work on `CN(C)CCCN1CCc2c(sc3ncnc(Nc4ccc(N(C)C)c(NC(=O)c5ccco5)c4)c23)C1` yielded an Activity [1] of 81%, an Activity [2] of 91% and an inhibition at 0.5 µM (H9c2 [3]) of 87%. It also gave an inhibition at 0.5 µM (H9c2 [4]) of 7.15%, an inhibition at 1 µM (H9c2 [5]) of 5.02% and an inhibition at 1 µM (H9c2 [6]) of 1.07%. For the same compound, the Activity (H9c2 [7]) was “Dose-dependent effect”, the inhibition (H9c2 [8]) was “Active” and the inhibition (H9c2 [9]) was “inactive”. The inhibition (H9c2 [10]) was “inactive”, the inhibition (H9c2 [11]) was “Active” and the Activity (Mus musculus [12]) was “Active”. The Activity (Mus musculus [13]) was “Active”, the Activity (Mus musculus [14]) was “Active” and the inhibition (Mus musculus [15]) was “Active”. For the same compound, the inhibition [16] was “Active”.
